In ChEMBL document CHEMBL4665880, “Dihydrobenzoxazinone derivatives as aldose reductase inhibitors with antioxidant activity” (Bioorg Med Chem, 2020):
pIC50: −log10 of the molar value.

Experiments:
Rattus norvegicus = species: Rattus norvegicus; assay: Selectivity index, ratio of IC50 for rat kidney ALR1 to IC50 for rat lens ALR2
[1] = target: Aldo-keto reductase family 1 member A1 (Rattus norvegicus, UniProt P51635); assay: Inhibition of rat kidney ALR1 using […] as substrate preincubated for 4 mins at 37 degC followed by substrate addition and measured after 4 mins in presence of NADPH; format: tissue-based
Sequence of Aldo-keto reductase family 1 member A1 (P51635 whole entry, looked up): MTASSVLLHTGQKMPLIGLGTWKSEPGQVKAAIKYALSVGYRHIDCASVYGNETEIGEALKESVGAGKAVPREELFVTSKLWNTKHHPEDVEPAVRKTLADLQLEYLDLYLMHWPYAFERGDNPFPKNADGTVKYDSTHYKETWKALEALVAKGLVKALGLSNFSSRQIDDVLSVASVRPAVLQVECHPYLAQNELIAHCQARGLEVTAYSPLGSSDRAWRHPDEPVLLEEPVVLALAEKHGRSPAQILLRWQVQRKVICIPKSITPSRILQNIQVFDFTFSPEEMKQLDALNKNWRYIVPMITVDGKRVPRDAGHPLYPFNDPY
Procedure, shortened: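 Rat kidney enzyme extract with 0.12 mM NADPH, 0.1 M sodium phosphate pH 7.2 and inhibitor in DMSO, preincubated 4 min at 37 °C; reaction started with sodium D-[…] (20 mM stock) and monitored 4 min. Corrected for nonenzymatic NADPH oxidation. Tested 100 µM to 10 nM, three replicates per concentration; IC50 from linear log(dose)–response fit (r² > 0.95).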

[2] = target: Aldo-keto reductase family 1 member B1 (Rattus norvegicus, UniProt P07943); assay: Inhibition of rat lens ALR2 using D,L-glyceraldehyde as substrate preincubated for 5 mins at 30 degC followed by substrate addition and measured after 4 mins in presence of NADPH; format: tissue-based
[3] = Antioxidant activity assessed as DPPH radical scavenging activity at 100 uM relative to control; format: functional
Procedure, shortened: (§1)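 DPPH (0.025 mg/mL stock in methanol, 1 mL) mixed with 1.9 mL methanol and 100 µL methanolic compound or Trolox, giving final 100, 10, 5 and 1 µM. Absorbance at 517 nm read after reaching steady state; scavenging % = (1 − (A sample − A blank)/A control)×100, blank being compound in methanol, control DPPH in methanol. Triplicate.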

[4] = Antioxidant activity assessed as DPPH radical scavenging activity at 10 uM relative to control; format: functional; procedure, shortened: as §1
[5] = Antioxidant activity assessed as DPPH radical scavenging activity at 5 uM relative to control; format: functional; procedure, shortened: as §1
[6] = Antioxidant activity assessed as DPPH radical scavenging activity at 1 uM relative to control; format: functional; procedure, shortened: as §1
[7] = Antioxidant activity assessed as superoxide anion radical scavenging activity incubated for 40 mins by spectrophotometric method; format: functional
Procedure, shortened: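 Incubation at 37 °C for 40 min, then 2 mL chromogenic reagent added; after 10 min standing, absorbance read at 550 nm. Activity (U/µmol) = (A control − A sample)/(A control − A blank) ×150 ÷ sample concentration (µM); control ascorbic acid 150 mg/L, blank distilled water. Triplicate.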

Brain = assay: Antioxidant activity in rat brain homogenate assessed as inhibition of FeCl3/ascorbic acid-induced lipid peroxidation by measuring MDA level at 100 uM after 30 mins by thiobarbituric acid based spectrophotometric method relative to control; format: functional, tissue-based
Procedure, shortened: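 Fresh rat brain homogenized 25% in ice-cold saline, spun 3000 rpm 10 min; supernatant incubated with compound (100 µM), […] at 37 °C for 30 min. MDA measured by TBA kit: boiled 95 °C 40 min, iced, centrifuged, read at 532 nm. Methanol used as control vehicle. Triplicate.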

SMILES	Ratio IC50 (Rattus norvegicus)	pIC50 [1]	pIC50 [2]	inhibition [3] [%]	inhibition [4] [%]	inhibition [5] [%]	inhibition [6] [%]	Activity [7] [U/µM]	inhibition (Brain) [%]
O=C(O)CN1CC(=O)Oc2c(/C=C/c3ccc(C(F)(F)F)cc3)cccc21	23.7	5.49	6.86	91.3	89.2	44.3	9.92	–	–
O=C(O)CN1CC(=O)Oc2c(/C=C/c3ccc(F)cc3)cccc21	25.7	5.37	6.78	92.6	90	57.1	12.6	0.79	74.8
CC(C)(C)c1ccc(/C=C/c2cccc3c2OC(=O)CN3CC(=O)O)cc1	3.93	6.17	6.77	–	–	–	–	–	–
CC(/C=C1\SC(=S)N(CC(=O)O)C1=O)=C\c1ccccc1	–	5.92	–	–	–	–	–	–	–
O=C(O)CN1CC(=O)Oc2c(/C=C/c3ccc(-c4ccccc4)cc3)cccc21	–	–	6.55	–	–	–	–	–	–
O=C(O)CN1CC(=O)Oc2c(-c3ccccc3)cccc21	–	–	5.48	91.3	36.5	13.2	6.12	–	–
COc1ccc(/C=C/c2cccc3c2OC(=O)CN3CC(=O)O)cc1	–	–	6.68	–	–	–	–	–	–
Cc1ccc(/C=C/c2cccc3c2OC(=O)CN3CC(=O)O)cc1	–	–	6.66	–	–	–	–	–	–
COc1ccc(-c2cccc3c2OC(=O)CN3CC(=O)O)cc1	–	–	6.11	–	–	–	–	–	–
O=C(O)CN1CC(=O)Oc2c(/C=C/c3ccccc3)cccc21	9.11	5.55	6.51	86.5	84.2	43.6	12	0.81	75.8
O=C(O)CN1CC(=O)Oc2c(/C=C/c3ccc(O)cc3)cccc21	60.6	5.30	7.09	93.2	87.5	57.4	14.7	1.07	81.7
O=Cc1ccc(-c2cccc3c2OC(=O)CN3CC(=O)O)cc1	–	–	5.98	–	–	–	–	–	–
Cc1c(C)c2c(c(C)c1O)CCC(C)(C(=O)O)O2 (stereo not drawn)	–	–	–	94.6	82.6	47.8	10.2	1.13	75.5
O=C(O)CN1CC(=O)Oc2ccccc21	7.1	4.86	5.71	92.8	65.6	23.1	7.17	0.73	72.2
O=C(O)CN1CC(=O)Oc2c(/C=C/c3ccc([N+](=O)[O-])cc3)cccc21	–	–	6.58	–	–	–	–	–	–
COc1cc(/C=C/c2cccc3c2OC(=O)CN3CC(=O)O)ccc1O	24	5.35	6.73	93.1	85	57.8	18.2	1.02	80.7
